# Measured values as given in ChEMBL document CHEMBL1159018, “(-)-agelasidine C and (-)-agelasidine D, two new hypotaurocyamine diterpenoids from the Caribbean sea sponge Agelas clathrodes” (J Nat Prod, 1992).
# The source made the active and inactive calls. The calls are words filed in the database; no cut-off is given here.
# Legend:
# Klebsiella pneumoniae [1] = assay: Antimicrobial activity against Klebsiella pneumoniae at 1.9 mg/ml by standard disk assay; format: functional, organism-based
# Summary of the method: (§1)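 Tested at one concentration only, 1.9 mg/ml.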
# [2] = Cytotoxicity against CHOK1 cells; format: cell-based, Cricetulus griseus; conditions: chinese hamster, CHO-K1 cells; read-out: ED50 (the source's name)
# Summary of the method: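 CHO-K1 cell growth inhibition, reported as ED50 in µg/ml.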
# Proteus vulgaris [3] = assay: Antimicrobial activity against Proteus vulgaris at 1.9 mg/ml by standard disk assay; format: functional, organism-based; summary of the method: as §1
# Staphylococcus aureus [4] = assay: Antimicrobial activity against Staphylococcus aureus at 1.9 mg/ml by standard disk assay; format: functional, organism-based; summary of the method: as §1
# Escherichia coli = assay: Antimicrobial activity against Escherichia coli by standard disk assay; format: functional, organism-based
# Proteus vulgaris [5] = assay: Antimicrobial activity against Proteus vulgaris by standard disk assay; format: functional, organism-based; summary of the method: as §1
# Klebsiella pneumoniae [6] = assay: Antimicrobial activity against Klebsiella pneumoniae by standard disk assay; format: functional, organism-based; summary of the method: as §1
# Hafnia alvei = assay: Antimicrobial activity against Hafnia alvei by standard disk assay; format: functional, organism-based
# Staphylococcus aureus [7] = assay: Antimicrobial activity against Staphylococcus aureus by standard disk assay; format: functional, organism-based; summary of the method: as §1
Structure (SMILES),Activity (Klebsiella pneumoniae [1]),CC50 [2] [µg/mL],Activity (Proteus vulgaris [3]),Activity (Staphylococcus aureus [4]),Activity (Escherichia coli),Activity (Proteus vulgaris [5]),Activity (Klebsiella pneumoniae [6]),Activity (Hafnia alvei),Activity (Staphylococcus aureus [7])
CC1=CCC[C@H](C)[C@@]1(C)CC/C(C)=C/CC/C(C)=C/CS(=O)(=O)CCNC(=N)N,Active,5.7,Active,Active,,,,,
CC1=CCC[C@H](C)[C@@]1(C)CC/C(C)=C/CC/C(=C/CS(=O)(=O)CCNC(=N)N)CO,,2.21,,,Active,Active,Active,Active,Active
